Assay results: ChEMBL document CHEMBL1131436, “Repaglinide and related hypoglycemic benzoic acid derivatives” (1998)

Assays:
Rattus norvegicus [1] = assay: Maximum % decrease of blood glucose (deltaBG) was observed within 4 hour after administration orally at 0.1 mg/kg dose to fasted adult female rats versus a control group; format: functional; settings: route oral
Procedure, shortened: (§1)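 Female Wistar rats (Chbb THOM, SPF, 200-220 g), fasted 24 h, dosed orally by gavage as suspension in 1.5% Tylose methylcellulose (10 mL/kg). Whole blood from retrobulbar plexus under light halothane, deproteinized with 0.33 M HClO4; glucose by hexokinase/G6PDH, hourly up to 4 h. % decrease vs control group (N = 7), Student's t-test, P ≤ 0.05.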

Rattus norvegicus [2] = assay: Maximum % decrease of blood glucose (deltaBG) was observed within 4 hour after administration orally at 0.5 mg/kg dose to fasted adult female rats versus a control group; format: functional; settings: route oral; procedure, shortened: as §1
Rattus norvegicus [3] = assay: Maximum % decrease of blood glucose (deltaBG) was observed within 4 hour after administration orally at 1 mg/kg dose to fasted adult female rats versus a control group; NS =' not significant'; format: functional, organism-based; design: dose 1 mg/kg; procedure, shortened: as §1
Rattus norvegicus [4] = assay: Maximum % decrease of blood glucose (deltaBG) was observed within 4 hour after administration orally at 1 mg/kg dose to fasted adult female rats versus a control group; format: functional; settings: route oral; procedure, shortened: as §1
Rattus norvegicus [5] = assay: Maximum % decrease of blood glucose (deltaBG) was observed within 4 hour after administration orally at 10 mg/kg dose to fasted adult female rats versus a control group; format: functional; settings: route oral; procedure, shortened: as §1
Rattus norvegicus [6] = assay: Half-maximal effective dose was measured on rat blood glucose after administrating at 4 hr; format: functional; settings: Rattus norvegicus, Blood, 4 h; read-out: ED50
Procedure, shortened: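 Adult fasted female Wistar rats (Chbb THOM, SPF, 200-220 g), food withdrawn 24 h; oral gavage of suspension in 1.5% Tylose (methylcellulose), 10 mL/kg. Retrobulbar blood under light halothane; glucose by hexokinase/G6PDH after HClO4 deproteinization, hourly to 4 h. ED50 from fit of glucose vs dose, y = b + [a × k/(k + x^nH)], Hill coefficient nH.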

Compound	Delta BG (Rattus norvegicus [4]) [%]	Delta BG (Rattus norvegicus [5]) [%]	further results
CCCCC(NC(=O)Cc1ccc(C(=O)O)c(OCC)c1)c1ccccc1N1CCCCC1 (configuration not stated)			Delta BG (Rattus norvegicus [1]): -24%; Delta BG (Rattus norvegicus [2]): -45%
CCCCCC(NC(=O)Cc1ccc(C(=O)O)c(OCC)c1)c1ccccc1N1CCCCC1 (configuration not stated)			Delta BG (Rattus norvegicus [1]): -13%; Delta BG (Rattus norvegicus [2]): -42%
CC(C)C(NC(=O)Cc1ccc(C(=O)O)cc1)c1ccccc1N1CCCCC1 (configuration not stated)			Delta BG (Rattus norvegicus [2]): -18%
CC1CCN(c2ccc(Cl)cc2C(=O)NCCc2ccc(C(=O)O)cc2)CC1			Delta BG (Rattus norvegicus [3]): Not significant
CCCC(NC(=O)Cc1ccc(C(=O)O)cc1)c1ccccc1C1CCCCC1 (configuration not stated)	-9	-31	
O=C(Cc1ccc(C(=O)O)cc1)N[C@H](c1ccccc1)c1ccccc1N1CCCCC1			Delta BG (Rattus norvegicus [3]): Not significant
C=C(C)C[C@H](NC(=O)Cc1ccc(C(=O)O)c(OCC)c1)c1ccccc1N1CCCCC1			Delta BG (Rattus norvegicus [1]): -43%
CCCCCCC(NC(=O)Cc1ccc(C(=O)O)c(OCC)c1)c1ccccc1N1CCCCC1 (configuration not stated)	-21		
O=C(Cc1ccc(C(=O)O)cc1)NC(c1ccccc1N1CCCCC1)C1CCCCC1 (configuration not stated)	-27		
CCCC(c1ccccc1N1CCCCC1)N(C)C(=O)Cc1ccc(C(=O)O)cc1 (configuration not stated)		-12	
CC1CC(C)CN(c2ccc(Cl)cc2C(=O)NCCc2ccc(C(=O)O)cc2)C1 (stereo in doubt; 5i)			Delta BG (Rattus norvegicus [4]; 1 mg/kg): -11%
CCOc1cc(CC(=O)NC(CC2CCCCC2)c2ccccc2N2CCCCC2)ccc1C(=O)O (configuration not stated)			Delta BG (Rattus norvegicus [1]): -23%
CC1CCN(c2ccccc2C(C)NC(=O)Cc2ccc(C(=O)O)cc2)CC1 (configuration not stated)	-27	-46	
CCCC(NC(=O)Cc1ccc(C(=O)O)cc1)c1ccccc1-c1ccccc1 (configuration not stated)		-21	
CC(NC(=O)Cc1ccc(C(=O)O)cc1)c1ccccc1N(C)C (configuration not stated)		-20	
CCCCC(NC(=O)Cc1ccc(C(=O)O)cc1)c1ccccc1N1CCCCC1 (configuration not stated)			Delta BG (Rattus norvegicus [2]): -32%
O=C(Cc1ccc(C(=O)O)cc1)NC(CCc1ccccc1)c1ccccc1N1CCCCC1 (configuration not stated)		-38	
CC(NC(=O)Cc1ccc(C(=O)O)cc1)c1ccccc1N1CCCCC1C (configuration not stated)	-13	-43	
CC(NC(=O)Cc1ccc(C(=O)O)cc1)c1cc(Cl)ccc1N1CCCCC1C (configuration not stated)		-14	
CCC[C@H](NC(=O)Cc1ccc(C(=O)O)cc1)c1ccccc1N1CCCCC1			Delta BG (Rattus norvegicus [1]): -29%

Compound	Delta BG (Rattus norvegicus [4]) [%]	Delta BG (Rattus norvegicus [5]) [%]	further results
O=C(Cc1ccc(C(=O)O)cc1)NC(Cc1ccccc1)c1ccccc1N1CCCCC1 (configuration not stated)		-27	
O=C(O)c1ccc(CCNC(=O)c2cc(Cl)ccc2N2CCCCCCC2)cc1	-29		
CCCCCC(NC(=O)Cc1ccc(C(=O)O)cc1)c1ccccc1N1CCCCC1 (configuration not stated)	-29		
CC1CC(C)CN(c2ccc(Cl)cc2C(=O)NCCc2ccc(C(=O)O)cc2)C1 (stereo in doubt; 5h)			ED50 (Rattus norvegicus [6]): 0.33 mg/kg; Delta BG (Rattus norvegicus [2]): -29%; Delta BG (Rattus norvegicus [4]; 1 mg/kg): -44%
CCCC(NC(=O)Cc1ccc(C(=O)O)cc1)c1ccccc1 (configuration not stated)		-18	
CC(NC(=O)Cc1ccc(C(=O)O)cc1)c1cc(Cl)ccc1N(C)C (configuration not stated)		-20	
COc1cc(CCNC(=O)c2cc(Cl)ccc2N2CCCCCCCC2)ccc1C(=O)O	-15		
CCC[C@@H](NC(=O)Cc1ccc(C(=O)O)cc1)c1ccccc1N1CCCCC1	-19		
O=C(O)c1ccc(CCNC(=O)c2cc(Cl)ccc2N2CCCCCC2)cc1	-16		
CCOc1cc(CC(=O)NC(c2ccccc2)c2ccccc2N2CCCCC2)ccc1C(=O)O (configuration not stated)			Delta BG (Rattus norvegicus [1]): -22%; Delta BG (Rattus norvegicus [2]): -40%
CCOc1cc(CC(=O)NC(CC2CCCCCC2)c2ccccc2N2CCCCC2)ccc1C(=O)O (configuration not stated)			Delta BG (Rattus norvegicus [2]): -19%
CCOc1cc(CC(=O)NC(CC2CCC2)c2ccccc2N2CCCCC2)ccc1C(=O)O (configuration not stated)			Delta BG (Rattus norvegicus [1]): -27%
CCOc1cc(CCNC(=O)c2cc(Cl)ccc2OC)ccc1C(=O)O	-8	-35	
CCCC(NC(=O)Cc1ccc(C(=O)O)cc1)c1ccccc1OC (configuration not stated)	-21	-44	
CCCC(CC(=O)Cc1ccc(C(=O)O)cc1)c1ccccc1N1CCCCC1 (configuration not stated)		-11	
CC(NC(=O)Cc1ccc(C(=O)O)cc1)c1cc(Cl)ccc1N1CCCC1 (configuration not stated)		-26	
O=C(Cc1ccc(C(=O)O)cc1)NCc1ccccc1N1CCCCC1		-38	
CC1CC(C)CN(c2ccc(Cl)cc2C(C)NC(=O)Cc2ccc(C(=O)O)cc2)C1 (configuration not stated)		-20	
CC1CCCN(c2ccc(Cl)cc2C(C)NC(=O)Cc2ccc(C(=O)O)cc2)C1 (configuration not stated)		-34	
O=C(Cc1ccc(C(=O)O)cc1)NCc1cc(Cl)ccc1N1CCCCC1		-37	

Compound	Delta BG (Rattus norvegicus [4]) [%]	Delta BG (Rattus norvegicus [5]) [%]	further results
CCC(NC(=O)Cc1ccc(C(=O)O)cc1)c1ccccc1N1CCCCC1 (configuration not stated)			Delta BG (Rattus norvegicus [2]): -28%
CCOc1cc(CC(=O)NC(CC2CCCC2)c2ccccc2N2CCCCC2)ccc1C(=O)O (configuration not stated)			Delta BG (Rattus norvegicus [1]): -17%
COc1ccccc1C(C)NC(=O)Cc1ccc(C(=O)O)cc1 (configuration not stated)		-21	
CC1CCCN(c2ccccc2C(C)NC(=O)Cc2ccc(C(=O)O)cc2)C1 (configuration not stated)	-27	-42	
O=C(O)c1ccc(CCNC(=O)c2ccccc2N2CCCCCCCC2)cc1	-9		
CC(C)CC(NC(=O)Cc1ccc(C(=O)O)cc1)c1ccccc1N1CCCCC1 (configuration not stated)			Delta BG (Rattus norvegicus [1]): -30%
COc1ccc(Cl)cc1C(=O)NCCc1ccc(C(=O)O)cc1 [MEGLITINIDE]	-9	-22	ED50 (Rattus norvegicus [6]): 9.4 mg/kg
CC(C)(NC(=O)Cc1ccc(C(=O)O)cc1)c1ccccc1N1CCCCC1		-34	
CCOc1cc(CC(=O)NC(C)c2ccccc2N2CCCCC2)ccc1C(=O)O (configuration not stated)			Delta BG (Rattus norvegicus [1]): -27%
CC1CCCN(c2ccc(Cl)cc2C(=O)NCCc2ccc(C(=O)O)cc2)C1 (configuration not stated)	-22		
C=C(C)CC(NC(=O)Cc1ccc(C(=O)O)c(OCC)c1)c1ccccc1N1CCCCC1 (configuration not stated)			Delta BG (Rattus norvegicus [1]): -31%
CCOc1cc(CC(=O)NC(Cc2ccccc2)c2ccccc2N2CCCCC2)ccc1C(=O)O (configuration not stated)		-38	
O=C(O)c1ccc(CCNC(=O)c2cc(Cl)ccc2N2CCCCCCCCC2)cc1	-29		
CCCC(NC(=O)Cc1ccc(C(=O)O)cc1)c1cc(Cl)ccc1N1CCCCC1 (configuration not stated)	-17		
CCOc1cc(CCNC(=O)c2cc(Cl)ccc2N2CCCCCCCC2)ccc1C(=O)O	-16		
CC1CCCCN1c1ccc(Cl)cc1C(=O)NCCc1ccc(C(=O)O)cc1 (configuration not stated)	-16		
COc1ccc(Cl)cc1C(C)NC(=O)Cc1ccc(C(=O)O)cc1 (configuration not stated)		-14	
CCCC(/N=C(\S)Cc1ccc(C(=O)O)cc1)c1ccccc1N1CCCCC1 (configuration not stated)		-35	
CCOc1cc(CC(=O)NC(CC2CC2)c2ccccc2N2CCCCC2)ccc1C(=O)O (configuration not stated)			Delta BG (Rattus norvegicus [1]): -37%
